From publication PMC10698511 (RSC Advances, 2023)

How the values were obtained:
[1] = Plasma protein binding, human; type: in vitro ADME
HeLa cells [2] = assay: Antiproliferative activity against HeLa cells; type: cell-based; conditions: Homo sapiens, 48 h, read-out: HeLa IC50
Procedure, shortened: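 HeLa cells from ATCC in RPMI-1640 with 10% FBS and 1% penicillin-streptomycin at 37 °C, 5% CO2. Seeded at 10000 cells/well one day before treatment. Test compound added from DMSO solution and incubated for 48 h, then CCK-8 reagent added and absorbance read at 450 nm. IC50 is the mean of three independent determinations from triplicate samples.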

[3] = Plasma protein binding, mouse; type: in vitro ADME
[4] = Microsomal stability in mouse liver microsomes; type: in vitro ADME; conditions: percentage remaining after 30 min, NADPH
[5] = Microsomal stability in human liver microsomes; type: in vitro ADME; conditions: percentage remaining after 30 min, NADPH
HeLa cells [6] = assay: Cell cycle assay in HeLa cells; type: cell-based; conditions: 48 h treatment
Procedure, shortened: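 HeLa cells (1 × 10^6) grown in 6-well plates and treated with test compound at several concentrations for 48 h. Cells harvested, fixed in 70% ethanol, held at −20 °C for 12 h, then stained with Muse cell cycle reagent for 30 min at room temperature in the dark. Phase distribution read on a Muse cell analyzer. G2/M percentages compared by one-way ANOVA.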

tubulin = assay: Tubulin polymerization assay; type: biochemical; conditions: 0 to 8 μM, 1 h at 37 °C, absorbance 340 nm
Procedure, shortened: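 Commercial tubulin polymerization kit used per the manufacturer's protocol. Test compound mixed with tubulin in the supplied general tubulin buffer. Polymerization followed by absorbance at 340 nm for 1 h at 37 °C. Curves compared by two-way ANOVA.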

| Structure (SMILES) | fraction unbound [1] | IC50 (HeLa cells [2]) [µM] | fraction unbound [3] | Microsomal stability (%) Mouse [4] [%] | Microsomal stability (%) Human [5] [%] | cell cycle effect (HeLa cells [6]) | effect on tubulin polymerization (tubulin) |
| --- | --- | --- | --- | --- | --- | --- | --- |
| Cc1ccc(CNC(=O)Cn2ccc(-c3ccc(OCCN4CCOCC4)cc3)cc2=O)cc1 [Compound 56] | 0.171 | 0.25 ± 0.06 | 0.04 | 50.6 ± 1.2 | 20.2 ± 2.3 |  |  |
| O=C(Cc1ccc(-c2ccc(OCCN3CCOCC3)cc2)cn1)NCc1ccccc1 [Compound 8, Tirbanibulin, reference compound] | 0.187 | 0.044 ± 0.011 | 0.152 |  |  | G2/M phase arrest | microtubule destabilizers |
| O=C(Cn1ccc(-c2ccc(OCCN3CCOCC3)cc2)cc1=O)NCc1ccc(F)cc1 [Compound 57] |  | 0.34 ± 0.11 |  |  |  |  |  |
